Results as given in ChEMBL document CHEMBL5260794, “Synthesis and biological evaluation of a new class of benzothiazines as neuroprotective agents” (Eur J Med Chem, 2017).
The source made the active and inactive calls. The calls are words filed in the database; no cut-off is given here.

Assays:
[1] = species on record: Rattus norvegicus; experiment: Neuroprotective activity against oxygen glucose deprivation/reperfusion-induced Wistar rat cortical brain assessed as concentration required to reduce glutamate release by measuring efficacy window; format: functional
Method in brief: (§1)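 Male Wistar rat cortical slices (400 μm) in oxygenated ACSF, pH 7.4, 1 h at room temperature, then 30 min at 37 °C. OGD for 30 min in glucose-free ACSF with 11 mM sucrose under 95% N₂/5% CO₂. Compound added in the reoxygenation buffer. Glutamate and LDH release measured. Mean ± SEM of at least four experiments, ANOVA with Dunnett test.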

[2] = species on record: Rattus norvegicus; experiment: Neuroprotective activity against oxygen glucose deprivation/reperfusion-induced Wistar rat cortical brain assessed as concentration required to reduce LDH release by measuring efficacy window; format: functional; method in brief: as §1
[3] = species on record: Rattus norvegicus; experiment: Neuroprotective activity against oxygen glucose deprivation/reperfusion-induced Wistar rat cortical brain assessed as reduction in LDH release relative to control; format: functional; design: concentration or dose not given beside the values; method in brief: as §1
[4] = species on record: Rattus norvegicus; experiment: Neuroprotective activity against oxygen glucose deprivation/reperfusion-induced Wistar rat cortical brain assessed as reduction in glutamate release by measuring minimal effective concentration; format: functional; method in brief: as §1
[5] = species on record: Rattus norvegicus; experiment: Neuroprotective activity against oxygen glucose deprivation/reperfusion-induced Wistar rat cortical brain assessed as reduction in LDH release by measuring minimal effective concentration; format: functional; method in brief: as §1
[6] = species on record: Rattus norvegicus; experiment: Neuroprotective activity against oxygen glucose deprivation/reperfusion-induced Wistar rat cortical brain assessed as reduction in glutamate release relative to control; format: functional; design: concentration or dose not given beside the values; method in brief: as §1
[7] = test system: SH-SY5Y; experiment: Neuroprotective activity against glutamate-induced toxicity in human SH-SY5Y cells assessed as increase in S phase cells at 0.01 uM pretreated for 1 hr followed by glutamate challenge measured after 24 hrs by propidium staining based flow cytometry; format: functional, cell-based; conditions: time 25.0 hrs
Method in brief: (§2)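 Cells seeded 2.5 x 10⁵ cells/mL, pretreated with compound 1 h, then glutamate 50 mM for 24 h. Cells fixed in 70% ethanol (30 min, 4 °C), kept at -20 °C for at least 24 h, stained with propidium iodide and run on flow cytometer (563-607 nm band-pass). At least 1x10⁴ cells acquired per sample; sub-G0/G1 peak taken as apoptotic. Mean ± SEM, 4 independent experiments.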

[8] = test system: SH-SY5Y; experiment: Neuroprotective activity against glutamate-induced toxicity in human SH-SY5Y cells assessed as reduction in cell rounding at 0.01 uM pretreated for 1 hr followed by glutamate challenge measured after 24 hrs by phase-contrast light microscopic analysis; format: functional, cell-based; conditions: time 25.0 hrs
Method in brief: (§3)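 SH-SY5Y cells pretreated with compound 1 h, then glutamate 50 mM for 24 h. Morphology examined and photographed by phase-contrast microscopy. Scored on USP 28 grade scale 0-4, with grades based on cell rounding, loss of intracytoplasmic granules, lysis and empty areas between cells. Control wells received medium only.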

[9] = test system: SH-SY5Y; experiment: Neuroprotective activity against glutamate-induced toxicity in human SH-SY5Y cells assessed as reduction in cell detachment at 0.01 uM pretreated for 1 hr followed by glutamate challenge measured after 24 hrs by phase-contrast light microscopic analysis; format: functional, cell-based; conditions: time 25.0 hrs; method in brief: as §3
[10] = test system: SH-SY5Y; experiment: Neuroprotective activity against glutamate-induced toxicity in human SH-SY5Y cells assessed as reduction in G0/G1 phase cells at 0.01 uM pretreated for 1 hr followed by glutamate challenge measured after 24 hrs by propidium staining based flow cytometry; format: functional, cell-based; conditions: time 25.0 hrs; method in brief: as §2
[11] = test system: SH-SY5Y; experiment: Neuroprotective activity against glutamate-induced toxicity in human SH-SY5Y cells assessed as reduction in sub G0/G1 phase cells at 0.01 uM pretreated for 1 hr followed by glutamate challenge measured after 24 hrs by propidium staining based flow cytometry; format: functional, cell-based; conditions: time 25.0 hrs; method in brief: as §2
[12] = test system: SH-SY5Y; experiment: Neuroprotective activity against glutamate-induced toxicity in human SH-SY5Y cells assessed as reduction in ROS production measured after 24 hrs by DCFH-DA staining based assay; format: functional, cell-based; conditions: dose 0.1-10 µM
Method in brief: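 Human SH-SY5Y neuroblastoma cells were preloaded with DCFH-DA (5 μM, 30 min) and washed in PBS. They were then pretreated for 1 h with compound (0.1-10 μM; DMSO stock diluted in PBS, final DMSO <0.01%) and challenged with glutamate (50 mM). Fluorescence (ex 485/em 535 nm) was read at 24 h and expressed as % inhibition of glutamate-induced ROS. Data are mean ± SEM of 4 experiments run in triplicate or quadruplicate.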

[13] = test system: SH-SY5Y; experiment: Neuroprotective activity against glutamate-induced toxicity in human SH-SY5Y cells assessed as cell viability at 0.01 uM pretreated for 1 hr followed by glutamate challenge measured after 24 hrs by MTT assay; format: functional; conditions: time 25 hrs, read-out: Activity
[14] = test system: SH-SY5Y; experiment: Neuroprotective activity against 6-OHDA-induced toxicity in human SH-SY5Y cells assessed as increase in cell viability at 0.01 uM pretreated for 1 hr followed by 6-OHDA challenge measured after 2 hrs by MTT assay; format: functional, cell-based; conditions: time 3.0 hrs
Method in brief: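 SH-SY5Y cells (RPMI 1640, 10% FBS, 37 °C, 5% CO2, used in exponential growth) seeded 8 x 10⁴ cells/mL, attached 24 h, pre-incubated with compound 1 h, then 6-OHDA 55 μM for 2 h (6-OHDA freshly dissolved in nitrogen-gassed 5 μM ascorbic acid). Controls received medium with 5 μM ascorbic acid. Viability by MTT. Mean ± SEM of 4 independent experiments, each in triplicate or quadruplicate.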

[15] = test system: SH-SY5Y; experiment: Neuroprotective activity against glutamate-induced toxicity in human SH-SY5Y cells assessed as reduction in condensed and fragmented nuclei at 0.01 uM pretreated for 1 hr followed by glutamate challenge measured after 24 hrs by DAPI staining based assay (reference value: 16.9 +/- 1.5%); format: functional, cell-based; conditions: time 25.0 hrs
[16] = test system: SH-SY5Y; experiment: Neuroprotective activity against glutamate-induced toxicity in human SH-SY5Y cells assessed as reduction in grade 2 to 3 toxicity at 0.01 uM pretreated for 1 hr followed by glutamate challenge measured after 24 hrs by phase-contrast light microscopic analysis; format: functional, cell-based; conditions: time 25.0 hrs; method in brief: as §3
[17] = test system: SH-SY5Y; experiment: Neuroprotective activity against glutamate-induced toxicity in human SH-SY5Y cells assessed as reduction in ROS production at 0.01 uM by DCFH-DA staining based assay; format: functional, cell-based; conditions: time 24.0 hrs, TDE = time-dependent effect
Method in brief: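 Before treatment, SH-SY5Y cells loaded with DCFH-DA (5 μM, 30 min) and washed in PBS. Then 1 h compound pretreatment followed by glutamate 50 mM. Fluorescence read at 1 h or 24 h (ex 485, em 535 nm). Result expressed as % inhibition of glutamate-induced intracellular ROS. Mean ± SEM, 4 independent experiments in triplicate or quadruplicate.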

[18] = test system: SH-SY5Y; experiment: Neuroprotective activity against glutamate-induced toxicity in human SH-SY5Y cells assessed as reduction in cell shrinkage at 0.01 uM pretreated for 1 hr followed by glutamate challenge measured after 24 hrs by phase-contrast light microscopic analysis; format: functional, cell-based; conditions: time 25.0 hrs; method in brief: as §3
[19] = test system: SH-SY5Y; experiment: Neuroprotective activity against 6-OHDA-induced toxicity in human SH-SY5Y cells assessed as condensed and fragmented nuclei at 0.01 uM pretreated for 1 hr followed by 6-OHDA challenge measured after 2 hrs by DAPI staining based assay relative to control; format: functional; conditions: time 3 hrs
[20] = test system: SH-SY5Y; experiment: Neuroprotective activity against 6-OHDA-induced toxicity in human SH-SY5Y cells assessed as reduction in condensed and fragmented nuclei at 10 uM pretreated for 1 hr followed by 6-OHDA challenge measured after 2 hrs by DAPI staining based assay relative to control; conditions: time 3.0 hrs

## NC1=Nc2ccc(OC(F)(F)F)cc2CS1
[1]
  Efficacy: 0.001 µM
[2]
  Efficacy: inactive
[3]
  Activity: inactive
[4]
  MEC: 0.001 µM
[5]
  MEC: inactive
[6]
  Activity: 69.1%

## C/C(=N\C1=Nc2ccccc2CS1)N(C)C
[1]
  Efficacy: 0.01 µM
[2]
  Efficacy: 0.01 µM
[3]
  Activity: 78.4%
[4]
  MEC: 0.01 µM
[5]
  MEC: 0.01 µM
[6]
  Activity: 72.7%

## Nc1nc2ccc(OC(F)(F)F)cc2s1 [RILUZOLE]
[7]
  Activity: Active
[8]
  Activity: Active
[9]
  Activity: Active
[10]
  Activity: Active
[11]
  Activity: Active
[12]
  Activity: Dose-Dependent Effect
[13]
  viability at 0.01 µM: 65%
[14]
  Activity: Active
[15]
  Activity: Active
[16]
  Activity: Active
[17]
  Activity: Tde
[18]
  Activity: Active
[19]
  Activity: >20%

## CCN(CC)/C(C)=N/C1=Nc2ccc(OC(F)(F)F)cc2CS1
[1]
  Efficacy: inactive
[2]
  Efficacy: inactive
[3]
  Activity: inactive
[4]
  MEC: inactive
[5]
  MEC: inactive
[6]
  Activity: inactive

## CCCN(CCC)/C(C)=N/C1=Nc2ccc(OC(F)(F)F)cc2CS1
[1]
  Efficacy: 0.01 µM
[2]
  Efficacy: 0.1 µM
[3]
  Activity: 31%
[4]
  MEC: 0.01 µM
[5]
  MEC: 0.1 µM
[6]
  Activity: 17.8%

## CN/C(C)=N/C1=Nc2ccccc2CS1
[1]
  Efficacy: 5 µM
[2]
  Efficacy: 1 µM
[3]
  Activity: 40.1%
[20]
  Activity: Active
[4]
  MEC: 5 µM
[5]
  MEC: 0.1 µM
[6]
  Activity: 43.6%

## C/C(=N\C1=Nc2ccccc2SC1)N(C)C
[1]
  Efficacy: inactive
[2]
  Efficacy: inactive
[3]
  Activity: inactive
[4]
  MEC: inactive
[5]
  MEC: inactive
[6]
  Activity: inactive

## CCN(CC)/C(C)=N/C1=Nc2ccccc2SC1
[1]
  Efficacy: inactive
[2]
  Efficacy: inactive
[3]
  Activity: inactive
[4]
  MEC: inactive
[5]
  MEC: inactive
[6]
  Activity: inactive

## CCCNC(=S)NC1=Nc2ccccc2CS1
[1]
  Efficacy: 0.001 µM
[2]
  Efficacy: inactive
[3]
  Activity: inactive
[4]
  MEC: 0.001 µM
[5]
  MEC: inactive
[6]
  Activity: 45.7%

## CCCN(CCC)/C(C)=N/C1=Nc2ccccc2SC1
[1]
  Efficacy: inactive
[2]
  Efficacy: 10 µM
[3]
  Activity: 53.5%
[4]
  MEC: inactive
[5]
  MEC: 10 µM
[6]
  Activity: inactive

## CN/C(C)=N/C1=Nc2ccccc2SC1
[1]
  Efficacy: 0.1 µM
[2]
  Efficacy: 100 µM
[3]
  Activity: 33.2%
[4]
  MEC: 0.1 µM
[5]
  MEC: 100 µM
[6]
  Activity: 25.5%
